Experimental data of several laboratories.
Each line is one published result; the experiments were not run side by side.

SMILES	target or system	test	test system	setting	quantity	result
CCOc1ccc2c(C)c(CC)c(=O)oc2c1C	MDA-MB-231	cell growth or viability, MTT	–	31.25 µg/mL	viability	100%
O=C(CO/N=c1\cc2n(-c3ccc(Cl)cc3)c3ccccc3nc-2cc1Nc1ccc(Cl)cc1)NCc1ccc(C(F)(F)F)cc1	Neisseria gonorrhoeae	microbial growth	ATCC49226	–	MIC	15 µM
C[C@@H]1CC[C@@H]([C@](O)(CNCc2ccc(F)cc2)COCc2ccc(F)cc2)[C@H](OCc2ccc(F)cc2)C1	MDA-MB-231	cell growth or viability, MTT	–	10 µM, 72 h	inhibition	88.9%
CCc1c(C)c2ccc(OCc3nnc(S)n3N)c(C)c2oc1=O	MDA-MB-231	cell growth or viability, MTT	–	62.5 µg/mL	viability	69.4%
COc1ccc(CNC[C@](O)(COCc2ccc(F)cc2)[C@@H]2CC[C@@H](C)C[C@H]2OCc2ccc(F)cc2)cc1	MDA-MB-231	cell growth or viability, MTT	–	30 µM, 72 h	inhibition	99.4%
C[C@H](NC(=O)CO/N=c1\cc2n(-c3ccc(Cl)cc3)c3ccccc3nc-2cc1Nc1ccc(Cl)cc1)C(=O)OC(C)(C)C	Neisseria gonorrhoeae	microbial growth	ATCC49226	–	MIC	3.75 µM
O=C1C(Br)=C(Br)C(=O)c2ccccc21	Lodderomyces parapsilosis	microbial growth, broth dilution	ATCC22019	24 h	MIC	< 1.56 µg/mL
C[C@@H]1CC[C@@H]([C@](O)(CNCc2cccc3ccccc23)COCc2ccccc2)[C@H](OCc2ccccc2)C1	MDA-MB-231	cell growth or viability, MTT	–	30 µM, 72 h	inhibition	98%
Cc1c(Cc2ccccc2)c(=O)oc2c(C)c(OCC(=O)NN=Cc3ccccc3)ccc12	MDA-MB-231	cell growth or viability, MTT	–	125 µg/mL	viability	8.96%
COc1ccc(COC[C@@](O)(CNCc2ccc(F)cc2)[C@@H]2CC[C@@H](C)C[C@H]2OCc2ccc(OC)cc2)cc1	MDA-MB-231	cell growth or viability, MTT	–	10 µM, 72 h	inhibition	91.7%
CC(=NNC(=O)COc1ccc2c(C)c(Cc3ccccc3)c(=O)oc2c1C)c1ccc(Br)cc1	MDA-MB-231	cell growth or viability, MTT	–	500 µg/mL	viability	19.9%
O=C(O)CNC(=O)CO/N=c1\cc2n(-c3ccc(Cl)cc3)c3ccccc3nc-2cc1Nc1ccc(Cl)cc1	Neisseria gonorrhoeae	microbial growth	ATCC49226	–	MIC	1.88 µM
Cc1c(Cc2ccccc2)c(=O)oc2c(C)c(OCC(=O)NN=Cc3ccc([N+](=O)[O-])cc3)ccc12	MDA-MB-231	cell growth or viability, MTT	–	500 µg/mL	viability	14.4%
C=CCO/N=c1\cc2n(-c3ccc(Cl)cc3)c3ccccc3nc-2cc1Nc1ccc(Cl)cc1	Neisseria gonorrhoeae	microbial growth	ATCC49226	–	MIC	15 µM
COc1ccc(COC[C@@](O)(CNCc2ccccc2)[C@@H]2CC[C@@H](C)C[C@H]2OCc2ccc(OC)cc2)cc1	MDA-MB-231	cell growth or viability, MTT	–	10 µM, 72 h	inhibition	99.5%
